# Laboratory results from ChEMBL document CHEMBL3792386, “Design, Synthesis, and Biological Evaluation of Novel Selenium (Se-NSAID) Molecules as Anticancer Agents” (J Med Chem, 2016).
# pIC50: −log10 of the molar value. The source made the active and inactive calls. The rule behind the calls is not given here.
# Legend:
# [1] = Induction of cell death in human HCT116 cells at 15 uM after 24 hrs by ethidium bromide staining-based fluorescence microscopy; type: functional, HCT-116
# Summary of the method: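 HCT116 cells treated 24 h with DMSO, 1 mM aspirin or 15 μM compound, then trypsinised. Cells were stained with calcein-AM (live, esterase activity) and ethidium homodimer-1 (dead, membrane loss). Cells were imaged by fluorescence microscopy with a 20X objective, and percent dead cells was counted. Values are mean ±SD.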
# HCT-116 [2] = test: Induction of apoptosis in human HCT116 cells assessed as dead cells at 10 uM after 24 hrs by annexin V/7-ADD staining-based flow cytometry (reference value: 3.10%); type: functional
# HCT-116 [3] = test: Induction of apoptosis in human HCT116 cells assessed as late apoptotic cells at 10 uM after 24 hrs by 7-ADD and caspase 3/7 activity-based flow cytometry (reference value: 1.70%); type: functional
# MDA-MB-231 [4] = test: Antiproliferative activity against human MDA-MB-231 cells assessed as reduction in cell viability after 24 hrs by MTT assay; type: functional, cell-based; conditions: MDA-MB-231, 24 h
# Summary of the method: (§1)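 3000 cells/well incubated in triplicate with serial concentrations of compound for 24, 48 or 72 h at 37 °C. MTT (5.0 mg/mL solution) added 3 h before the end. Formazan dissolved in DMSO, absorbance read at 570 and 630 nm. Viability normalised to vehicle control. IC50 from non-linear regression (variable slope), mean ± SD of triplicates.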
# HCT-116 [5] = test: Induction of apoptosis in human HCT116 cells assessed as live cells at 5 uM after 24 hrs by annexin V/7-ADD staining-based flow cytometry (reference value: 90.05%); type: functional
# HepG2 [6] = test: Antiproliferative activity against human HepG2 cells assessed as reduction in cell viability after 72 hrs by MTT assay; type: functional, cell-based; conditions: HepG2, 72 h; summary of the method: as §1
# UACC-903 = test: Antiproliferative activity against human UACC-903 cells assessed as reduction in cell viability after 48 hrs by MTT assay; type: functional, cell-based; conditions: UACC-903, 48 h; summary of the method: as §1
# NCI-H460 = test: Antiproliferative activity against human NCI-H460 cells assessed as reduction in cell viability after 72 hrs by MTT assay; type: functional, cell-based; conditions: NCI-H460, 72 h; summary of the method: as §1
# RKO [7] = test: Antiproliferative activity against human RKO cells assessed as reduction in cell viability after 72 hrs by MTT assay; type: functional, cell-based; summary of the method: as §1
# [8] = Antiproliferative activity against human SKOV3 cells assessed as reduction in cell viability after 48 hrs by MTT assay; type: functional, cell-based; conditions: SK-OV-3, 48 h; summary of the method: as §1
# HT-29 [9] = test: Antiproliferative activity against human HT-29 cells assessed as reduction in cell viability after 24 hrs by MTT assay; type: functional, cell-based; conditions: HT-29, 24 h; summary of the method: as §1
# HCT-116 [10] = test: Induction of cell cycle arrest in human HCT116 cells assessed as accumulation at S phase at 5 uM after 12 hrs by propidium iodide staining-based flow cytometry (reference value: 55%); type: functional
# HCT-116 [11] = test: Induction of ROS generation in human HCT116 cells at 10 uM after 6 hrs by flow cytometry (reference value: 6%); type: functional
# HCT-116 [12] = test: Induction of apoptosis in human HCT116 cells assessed as early apoptotic cells at 5 uM after 24 hrs by annexin V/7-ADD staining-based flow cytometry (reference value: 5.20%); type: functional
# HCT-116 [13] = test: Induction of apoptosis in human HCT116 cells assessed as early apoptotic cells at 2.5 uM after 24 hrs by 7-ADD and caspase 3/7 activity-based flow cytometry (reference value: 2.45%); type: functional
# HCT-116 [14] = test: Induction of apoptosis in human HCT116 cells assessed as late apoptotic cells at 5 uM after 24 hrs by annexin V/7-ADD staining-based flow cytometry (reference value: 1.65%); type: functional
# HCT-116 [15] = test: Induction of apoptosis in human HCT116 cells assessed as late apoptotic cells at 2.5 uM after 24 hrs by annexin V/7-ADD staining-based flow cytometry (reference value: 1.65%); type: functional
# HCT-116 [16] = test: Induction of ROS generation in human HCT116 cells at 10 uM after 24 hrs by flow cytometry (reference value: 12.42%); type: functional
# HCT-116 [17] = test: Induction of apoptosis in human HCT116 cells assessed as live cells at 2.5 uM after 24 hrs by 7-ADD and caspase 3/7 activity-based flow cytometry (reference value: 92.60%); type: functional
# [18] = Antiproliferative activity against human HCT116 cells assessed as reduction in cell viability after 72 hrs by MTT assay; type: functional, cell-based; conditions: HCT-116, 72 h; summary of the method: as §1
# HCT-116 [19] = test: Induction of apoptosis in human HCT116 cells assessed as live cells at 10 uM after 24 hrs by annexin V/7-ADD staining-based flow cytometry (reference value: 90.05%); type: functional
# HT-29 [20] = test: Antiproliferative activity against human HT-29 cells assessed as reduction in cell viability after 72 hrs by MTT assay; type: functional, cell-based; conditions: HT-29, 72 h; summary of the method: as §1
# [21] = Antiproliferative activity against human PANC1 cells assessed as reduction in cell viability after 48 hrs by MTT assay; type: functional, cell-based; conditions: PANC-1, 48 h; summary of the method: as §1
# HepG2 [22] = test: Antiproliferative activity against human HepG2 cells assessed as reduction in cell viability after 24 hrs by MTT assay; type: functional, cell-based; conditions: HepG2, 24 h; summary of the method: as §1
# [23] = Antiproliferative activity against human HCT116 cells assessed as reduction in cell viability after 48 hrs by MTT assay; type: functional, cell-based; conditions: HCT-116, 48 h; summary of the method: as §1
# MDA-MB-231 [24] = test: Antiproliferative activity against human MDA-MB-231 cells assessed as reduction in cell viability after 72 hrs by MTT assay; type: functional, cell-based; conditions: MDA-MB-231, 72 h; summary of the method: as §1
# HCT-116 [25] = test: Effect on cell cycle in human HCT116 cells assessed as inhibition of cyclin B1 expression at 1 to 10 uM after 24 hrs by Western blot method; type: functional, cell-based
# Summary of the method: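 CRC cells treated at indicated doses for 24 h. Whole-cell lysates made in RIPA buffer with protease and phosphatase inhibitors and cleared at 15,000 rpm for 10 min. Resolved on 4-12% gels, transferred to PVDF, probed for cell-cycle proteins, detected by ECL. Membranes stripped for sequential probing.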
# [26] = Antiproliferative activity against human DU145 cells assessed as reduction in cell viability after 24 hrs by MTT assay; type: functional, cell-based; conditions: DU-145, 24 h; summary of the method: as §1
# [27] = Antiproliferative activity against human SKOV3 cells assessed as reduction in cell viability after 72 hrs by MTT assay; type: functional, cell-based; conditions: SK-OV-3, 72 h; summary of the method: as §1
# HCT-116 [28] = test: Induction of apoptosis in human HCT116 cells assessed as early apoptotic cells at 10 uM after 24 hrs by annexin V/7-ADD staining-based flow cytometry (reference value: 5.20%); type: functional
# [29] = Antiproliferative activity against human DU145 cells assessed as reduction in cell viability after 72 hrs by MTT assay; type: functional, cell-based; conditions: DU-145, 72 h; summary of the method: as §1
# HCT-116 [30] = test: Induction of apoptosis in human HCT116 cells assessed as dead cells at 5 uM after 24 hrs by annexin V/7-ADD staining-based flow cytometry (reference value: 3.10%); type: functional
# HCT-116 [31] = test: Induction of cell cycle arrest in human HCT116 cells assessed as accumulation at S phase at 5 uM after 24 hrs by propidium iodide staining-based flow cytometry (reference value: 48%); type: functional
# RKO [32] = test: Antiproliferative activity against human RKO cells assessed as reduction in cell viability after 24 hrs by MTT assay; type: functional, cell-based; summary of the method: as §1
structure (smiles),measurement,setting,value
CC(=O)Oc1ccccc1C(=O)NCC[Se]C#N,Activity,[1],51%
same,Activity,HCT-116 [2],1.6%
same,Activity,HCT-116 [3],46.85%
same,pIC50,MDA-MB-231 [4],4.68
same,Activity,HCT-116 [5],31.2%
same,pIC50,HepG2 [6],5.37
same,pIC50,UACC-903,5.40
same,pIC50,NCI-H460,5.89
same,pIC50,RKO [7],5.54
same,pIC50,[8],5.28
same,pIC50,HT-29 [9],5.47
same,Activity,HCT-116 [10],14%
same,Activity,HCT-116 [11],16.54%
same,Activity,HCT-116 [12],36.15%
same,Activity,HCT-116 [13],28.45%
same,Activity,HCT-116 [14],31.35%
same,Activity,HCT-116 [15],8.3%
same,Activity,HCT-116 [16],80.54%
same,Activity,HCT-116 [17],60.4%
same,pIC50,[18],5.68
same,Activity,HCT-116 [19],14.45%
same,pIC50,HT-29 [20],5.68
same,pIC50,[21],5.68
same,pIC50,HepG2 [22],4.80
same,pIC50,[23],5.60
same,pIC50,MDA-MB-231 [24],5.22
same,inhibition,HCT-116 [25],Active
same,pIC50,[26],5.09
same,pIC50,[27],5.36
same,Activity,HCT-116 [28],32.4%
same,pIC50,[29],5.54
same,Activity,HCT-116 [30],1.3%
same,Activity,HCT-116 [31],13%
same,pIC50,RKO [32],4.88
